Drawing on ChEMBL document CHEMBL1155633, “New lignan glycosides with potent antiinflammatory effect, isolated from Justicia ciliata” (J Nat Prod, 2000), this text covers IC50, inhibition and Activity for three compounds.

Test [1] in a line: Antiinflammatory activity against mouse […] cells assessed as inhibition of LPS-induced nitrite accumulation treated 1 hr before LPS challenge assessed after 24 hrs. It is filed as functional, cell-based. The method, boiled down: (§1)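 RAW 264.7 macrophages were plated at 2×10^5 cells/well in DMEM with 5% FCS and adhered overnight. They were pretreated 1 h at 37 °C with compound or 0.5% DMSO vehicle, then stimulated with E. coli 0111:B4 LPS 1 μg/mL for 24 h. Medium nitrite was read by Griess reaction (10 min at RT, A550) against an NaNO₂ standard. Mean ± s.e.m., n=3; IC50 from concentration–response.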

Test [2] has as its system N9. Description: Antiinflammatory activity against mouse N9 cells assessed as inhibition of LPS/IFN-gamma-induced nitrite accumulation at 30 uM treated 1 hr before LPS challenge assessed after 24 hrs.
Test [3] can be described thus: Antiinflammatory activity against mouse […] cells assessed as inhibition of LPS-induced nitrite accumulation at 30 uM treated 1 hr before LPS challenge assessed after 24 hrs. It is filed as functional. The method, boiled down:
as §1

For another test, the species on record is Mus musculus. The experiment in a line: Antiinflammatory activity against mouse […] cells assessed as inhibition of LPS-induced TNFalpha generation treated 1 hr before LPS challenge assessed after 24 hrs. It is filed as functional, cell-based. The method, boiled down: (§2)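 TNF-α release assay. Cells were pretreated with compound at 37 °C for 1 h and then stimulated for 24 h. N9 microglia were in Iscove's medium with 2% heat-inactivated FCS at 8×10^4 cells/well and were stimulated with LPS 10 μg/mL. RAW 264.7 cells were in DMEM with 5% FCS at 2×10^5 cells/well and were stimulated with LPS 1 μg/mL. Medium was stored at -70 °C until assay.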

Test [4] in a line: Antiinflammatory activity against mouse […] cells assessed as inhibition of LPS-induced nitrite accumulation at 3 uM treated 1 hr before LPS challenge assessed after 24 hrs. The test is classed as functional. The gist of the method:
as §1

A short description of test [5]: Antiinflammatory activity against mouse […] cells assessed as inhibition of LPS-induced nitrite accumulation at 10 uM treated 1 hr before LPS challenge assessed after 24 hrs. It is filed as functional. The method, boiled down: as §1
The test system of test [6] is N9. Description: Antiinflammatory activity against mouse N9 cells assessed as inhibition of LPS/IFN-gamma-induced nitrite accumulation at 10 uM treated 1 hr before LPS challenge assessed after 24 hrs.
Test [7] deals with N9. The experiment in a line: Antiinflammatory activity against mouse N9 cells assessed as inhibition of LPS/IFN-gamma-induced TNFalpha generation treated 1 hr before LPS challenge assessed after 24 hrs. It is filed as functional, cell-based. The gist of the method:
as §2

Test [8] is described as follows: Antiinflammatory activity against mouse […] cells assessed as inhibition of LPS-induced nitrite accumulation at 1 mM treated 1 hr before LPS challenge assessed after 24 hrs. It is filed as functional. The method, boiled down: (§3)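 RAW 264.7 cells in DMEM with 5% FCS seeded at 2×10^5 cells/well and allowed to adhere overnight. Pretreated 1 h at 37 °C with compound or 0.5% DMSO (final), then stimulated with 1 μg mL⁻¹ E. coli 0111:B4 LPS for 24 h. Medium nitrite measured by Griess reaction (absorbance 550 nm) using an NaNO₂ standard curve. Mean ± s.e.m., n=3.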

Test [9] in a line: Antiinflammatory activity against mouse […] cells assessed as inhibition of LPS-induced nitrite accumulation at 0.1 mM treated 1 hr before LPS challenge assessed after 24 hrs. The test is classed as functional. The method, boiled down:
as §3

Test [10] can be described thus: Antiinflammatory activity against mouse […] cells assessed as inhibition of LPS-induced nitrite accumulation at 0.3 mM treated 1 hr before LPS challenge assessed after 24 hrs. The test is classed as functional. The method, boiled down: as §3
Test [11] deals with N9. Description: Antiinflammatory activity against mouse N9 cells assessed as inhibition of LPS/IFN-gamma-induced nitrite accumulation treated 1 hr before LPS challenge assessed after 24 hrs.

The structures appear in SMILES notation. The source made the active and inactive calls. The rule behind the calls is not given here.

As usually defined, the IC50 is the midpoint of a concentration-inhibition curve. Usually inhibition stands for the change of the read-out against control, counted positive when it falls.

For the compound `COc1cc2c(O[C@@H]3OC[C@](O)(CO[C@@H]4OC[C@@H](O)[C@H](O)[C@H]4O)[C@H]3O[C@@H]3OC[C@H](O)[C@H](O)[C@H]3O)c3c(c(-c4ccc5c(c4)OCO5)c2cc1OC)C(=O)OC3` [CILIATOSIDE A], the IC50 in [1] turned out to be 27.1 µM. The inhibition at 30 µM was determined as 37.9% in the test with N9 [2] and 11.9% in [3]. The result in the test listed under Mus musculus and with N9 [7] was inactive. Moreover, the inhibition at 3 µM in test [4] worked out at 22%. The inhibition at 10 µM in test [5] came out at 18.7%; in the test with N9 [6] it was 46.7%.
In the case of `COc1cc2c(O[C@@H]3OC[C@](O)(CO[C@@H]4OC[C@@H](O)[C@H](O)[C@H]4O)[C@H]3O[C@@H]3OC[C@H](O)[C@H](O[C@@H]4OC[C@](O)(CO)[C@H]4O)[C@H]3O)c3c(c(-c4ccc5c(c4)OCO5)c2cc1OC)C(=O)OC3` [CILIATOSIDE B], the IC50 in test [1] was found to be 29.4 µM. Besides, the inhibition at 30 µM in the test with N9 [2] amounted to 36.5%; in test [3] it was 12.4%. In addition, the result in the test listed under Mus musculus and in the test with N9 [7] was inactive. Moreover, the inhibition at 3 µM in [4] was 20.7%. The figures for the inhibition at 10 µM (in [5]; with N9 [6]) were 20.5% and 42.8%, respectively.
Take `COC(=O)[C@@H](N)CCCNC(=N)N[N+](=O)[O-]` [L-NAME]: the inhibition at 1000 µM in test [8] worked out at 6.6%. Also, the IC50 in [1] turned out to be 510 µM; in the test with N9 [11] it was 630 µM. The inhibition at 100 µM in test [9] was found to be 16.8%. Also, in test [10], the inhibition at 300 µM is 15.6%.
